The species named for one series is Bos taurus. Kind of series: Activation of actin-stimulated bovine cardiac myosin S1 fragment ATPase activity in sarcomere at 10 uM after 10 mins by spectrophotometric analysis relative to control.
Series [1] deals with Rattus norvegicus. Kind of series: Positive inotropic activity in Sprague-Dawley rat heart assessed as increase in left ventricle fractional shortening at 2 to 16 ug/kg/min infused for 3 mins by echocardiographic analysis. It is filed as functional. In a few lines:
(§1)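 Seven-week-old male Sprague-Dawley rats; dosing via internal jugular vein central line, infused at 0, 2, 4, 8 and 16 µg/kg/min for 3 minutes from a 40 µg/mL final solution (concentration checked by HPLC against three standards). M-mode echocardiography at baseline and 16 µg/kg/min with a 25 MHz transducer; percent rise in LV fractional shortening and ejection fraction.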

For series [2], the system named is Rattus norvegicus. As to the kind of experiment: Positive inotropic activity in Sprague-Dawley rat heart assessed as increase in ejection fraction at 2 to 16 ug/kg/min infused for 3 mins by echocardiographic analysis. The class given is functional. In outline:
as §1

For another series, the species on record is Oryctolagus cuniculus. Kind of series: Activation of actin-stimulated rabbit skeletal muscle myosin S1 fragment ATPase activity at 100 uM after 10 mins by spectrophotometric analysis relative to control.
The species entered for the next series is Gallus gallus. As to the kind of experiment: Activation of actin-stimulated chicken gizzard smooth muscle myosin S1 fragment ATPase activity at 100 uM after 10 mins by spectrophotometric analysis relative to control.
The test system of series [3] is Cardiac muscle cell. As to the kind of experiment: Positive inotropic activity in Sprague-Dawley rat ventricular myocytes assessed as change in ventricular cell contractility by measuring cell shortening at 1 uM. It is filed as functional.
For series [4], the system named is Cardiac muscle cell. As to the kind of experiment: Positive inotropic activity in Sprague-Dawley rat ventricular myocytes assessed as change in ventricular cell contractility by measuring cell shortening at 5 uM. The class given is functional.
Series [5] is described as follows: Aqueous solubility of the compound in water. It is filed as physicochemical. To be noted: buffer.

For `O=C(NCCCc1ccccc1)NCCc1ccc(Cl)cc1`, the Activity in the series listed under Bos taurus came out at 31%. For `NS(=O)(=O)c1ccc(CCNC(=O)NCCCc2ccccc2)cc1`, the Activity came to 41.9% in the series filed under Bos taurus, 11.24% with Rattus norvegicus [1] and 7.23% with Rattus norvegicus [2].

As to `O=C(NCCCc1ccccc1)NCCc1ccccc1F`, the Activity in the series listed under Bos taurus stood at 65.4%; in the series with Rattus norvegicus [1] it was 12.52%; in the series on Rattus norvegicus [2] it was 8.76%. For `CN(C)S(=O)(=O)c1ccc(CNC(=O)N2CCC(c3ccccc3)CC2)cc1`, the Activity in the series listed under Bos taurus is 27.6%. On the same count and under the same terms, the value for `NS(=O)(=O)c1ccc(CCNC(=O)NCCCc2ccc(Cl)cc2)cc1` was 37.9%.

On to `CCN(CCc1ccc(S(=O)(=O)N(C)C)cc1)C(=O)NCCCc1ccccc1`, for which the Activity in the series listed under Bos taurus turned out to be 39.5%. Still for that read-out and setting: to `CC(C)N(CCc1ccc(S(=O)(=O)N(C)C)cc1)C(=O)N(C)CCCc1ccccc1` belongs 40.6%; to `COc1ccc(CCNC(=O)NCCCCc2ccccc2)cc1OC`, 32.5%. Same read-out and setting: the value for `NS(=O)(=O)c1ccc(CNC(=O)NCCCc2ccccc2)cc1` was 39.6%. On to `COC(=O)N1CCN(Cc2cccc(NC(=O)Nc3ccc(C)nc3)c2F)CC1` [OMECAMTIV MECARBIL], for which the Activity in the series listed under Bos taurus is 58%; in the series filed under Oryctolagus cuniculus, 2.8%; in the series filed under Gallus gallus, -5.5%; in the series with Rattus norvegicus [1], 20.32%; with Rattus norvegicus [2] it was 13.35%; in the series on Cardiac muscle cell [3] it was 33.8%.

On to `CN(C)S(=O)(=O)c1ccc(CCNC(=O)NCCCc2ccccc2)cc1`, for which the Activity is 91.6% in the series listed under Bos taurus; -3.8% in the series filed under Oryctolagus cuniculus; -1.9% in the series filed under Gallus gallus; 17.62% in the series on Rattus norvegicus [1]; 11.55% in the series with Rattus norvegicus [2]; 47.9% in the series with Cardiac muscle cell [4]. Take `CCN(CCCc1ccccc1)C(=O)N(CC)CCc1ccc(S(=O)(=O)N(C)C)cc1`: the Activity in the series listed under Bos taurus is 30.3%.

Take `COc1cccc(CCNC(=O)NCCCc2ccccc2)c1`: in the series listed under Bos taurus, the Activity was found to be 35%. The same measure, in the same setting: to `CN(C)S(=O)(=O)c1ccc(C2CCN(C(=O)NCCCc3ccccc3)CC2)cc1` belongs 85.1%. In the case of `Cc1ccc2c(c1)C(=O)[C@]1(O)CCN(c3ccccc3)C1=N2`, the results for the Activity in the series filed under Oryctolagus cuniculus and in the series filed under Gallus gallus were -50.7% and -35.7%, respectively. On to `O=C(NCCCc1ccccc1)NCc1ccccc1`, for which the Activity was 53.3% in the series listed under Bos taurus; 1.4% in the series filed under Oryctolagus cuniculus; -3.7% in the series filed under Gallus gallus; 30.04% in the series with Rattus norvegicus [1]; 18.27% in the series with Rattus norvegicus [2]; 25.3% with Cardiac muscle cell [4].

Regarding `COc1ccc(CCNC(=O)NCCCc2ccccc2)cc1OC`, the Activity in the series filed under Bos taurus was 122%; in the series listed under Oryctolagus cuniculus it was -2.4%; in the series filed under Gallus gallus it was 4.3%; with Rattus norvegicus [1], 23.97%; with Rattus norvegicus [2], 15.87%; with Cardiac muscle cell [4], 22.2%. On to `CN(CCc1ccc(S(=O)(=O)N(C)C)cc1)C(=O)NCCCc1ccccc1`, for which the Activity in the series listed under Bos taurus came to 52.3%; with Rattus norvegicus [1], 38.96%; with Rattus norvegicus [2], 24.19%.

Regarding `COc1ccc(CNC(=O)NCCCc2ccccc2)cc1`, the Activity in the series listed under Bos taurus is 25.4%. Still for that read-out and setting: the value for `O=C(NCCCc1ccccc1)NCCc1ccc(C(=O)O)cc1` was 40.6%; that for `COc1ccc(S(N)(=O)=O)c(CCNC(=O)NCCCc2ccccc2)c1` was 29.4%. With `COc1ccc(CCCNC(=O)NCCc2ccc(S(N)(=O)=O)cc2)cc1`, the Activity in the series filed under Bos taurus amounted to 34.8%. Take `CC(C)c1ccc(CCNC(=O)NCCCc2ccccc2)cc1`: the Activity in the series filed under Bos taurus is 33.3%. Turning to `CN(CCCc1ccccc1)C(=O)N(C)CCc1ccc(S(=O)(=O)N(C)C)cc1`, the Activity was found to be 69% in the series filed under Bos taurus, 0.46% in the series with Rattus norvegicus [1] and 0.27% in the series with Rattus norvegicus [2]. With `CN(C)S(=O)(=O)c1ccc(CCNC(=O)NCCCc2ccc(F)cc2)cc1`, the Activity in the series filed under Bos taurus was 20.6%. Still for that read-out and setting: to `O=C(NCCCc1ccccc1)NCCc1ccc(Cl)cc1Cl` belongs 37.3%; to `O=C(NCCCc1ccccc1)NCCc1ccc(F)cc1`, 38.6%. The same measure, in the same setting: the value for `CN(C)S(=O)(=O)c1ccc(C2CCN(C(=O)NCc3ccccc3)CC2)cc1` was 36.9%. Regarding `CN(C)S(=O)(=O)c1ccc(CCCNC(=O)NCc2ccccc2)cc1`, in the series listed under Bos taurus, the Activity was found to be 20.8%. For `O=C(NCCCc1ccc(F)cc1)NCc1ccccc1`, the Activity in the series filed under Bos taurus is 9.5%. As for `COc1ccc(CCNC(=O)NCCCc2ccccc2)cc1`, the Activity in the series listed under Bos taurus amounted to 40%.

`NS(=O)(=O)c1ccc(CCNC(=O)NCCCc2ccc(F)cc2)cc1`: the Activity in the series listed under Bos taurus amounted to 19.1%.

Take `NS(=O)(=O)c1ccc(NC(=O)NCCCc2ccccc2)cc1`: in the series listed under Bos taurus, the Activity was 31.8%. The same measure, in the same setting: to `CN(C)S(=O)(=O)c1ccc(CCNC(=O)N2CCC(c3ccccc3)CC2)cc1` belongs 40.7%; to `CN(C)c1ccc(CCNC(=O)NCCCc2ccccc2)cc1`, 45.3%; to `O=C(NCCCc1ccccc1)NCCc1ccc([N+](=O)[O-])cc1`, 56.2%. As for `O=C(NCCCc1ccccc1)NCCc1ccccc1`, the Activity in the series listed under Bos taurus is 51.1%; in the series filed under Oryctolagus cuniculus, -2.1%; in the series listed under Gallus gallus, -4.7%; in the series with Rattus norvegicus [1], 18.9%; with Rattus norvegicus [2], 12.15%; in the series on Cardiac muscle cell [4], 20.8%.

On to `Nc1ccc(CCNC(=O)NCCCc2ccccc2)cc1`, for which the Activity turned out to be 55.2% in the series listed under Bos taurus, 6.37% in the series on Rattus norvegicus [1] and 4.16% with Rattus norvegicus [2]. On to `CN(C)S(=O)(=O)c1ccc(C2CCN(C(=O)NCCc3ccccc3)CC2)cc1`, for which the Activity in the series listed under Bos taurus turned out to be 32.6%. Same read-out and setting: the value for `COc1ccc(CCCNC(=O)NCc2ccccc2)cc1` was 30.5%; that for `COc1ccc(CCCNC(=O)NCCc2ccc(OC)c(OC)c2)cc1` was 38.4%. On the same count and under the same terms, the value for `CN(C)S(=O)(=O)c1ccc(CNC(=O)NCCCc2ccccc2)cc1` was 34.5%.

On to `CN(CCCc1ccccc1)C(=O)NCCc1ccc(S(=O)(=O)N(C)C)cc1`, for which the Activity in the series filed under Bos taurus is 47.6%; with Rattus norvegicus [1], 23.19%; in the series on Rattus norvegicus [2] it was 15.47%. Regarding `NS(=O)(=O)c1ccc(CCNC(=O)NCCCCc2ccccc2)cc1`, the Activity in the series filed under Bos taurus came out at 36.6%. Take `COc1ccccc1CCNC(=O)NCCCc1ccccc1`: the Activity was 95.1% in the series listed under Bos taurus; 3.5% in the series filed under Oryctolagus cuniculus; 5.3% in the series filed under Gallus gallus; 20.47% with Rattus norvegicus [1]; 13.58% with Rattus norvegicus [2]; 19.7% with Cardiac muscle cell [4]. With `COc1ccc(CNC(=O)NCCCc2ccccc2)cc1OC`, in the series filed under Bos taurus, the Activity stood at 38.8%. `Cc1ccc(CCNC(=O)NCCCc2ccccc2)cc1`: the Activity in the series filed under Bos taurus amounted to 73.8%. Further, the solubility result in series [5] is recorded as “Insoluble”. Turning to `CC(C)N(CCc1ccc(S(=O)(=O)N(C)C)cc1)C(=O)NCCCc1ccccc1`, the Activity in the series listed under Bos taurus is 38.1%.

These data come from ChEMBL document CHEMBL4251594, “Design and synthesis of sulfonamidophenylethylureas as novel cardiac myosin activator” (Eur J Med Chem, 2018).
